Results as given in ChEMBL document CHEMBL1134055, “The synthesis of amino-acid functionalized beta-carbolines as topoisomerase II inhibitors” (2001).

Tested on: PC-3
Experiment: In vitro cell growth inhibition of PC3 cell line determined using non-radioactive cell proliferation assay at a dose of 10 uM
Assay type: functional, Homo sapiens
Method in brief: (§1)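 Tetrazolium-type colorimetric proliferation assay (CellTiter 96 AQueous, non-radioactive); cells treated at 10, 50 and 100 µM; read as percent cell survival. All points in quadruplicate. Vehicle control DMSO (0.20%); m-AMSA (20, 40 µM) as reference control.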

Q: With `COC(=O)[C@@H](CCSC)NC(=O)[C@@H]1Cc2c([nH]c3ccccc23)[C@@H](c2cc(OC)c(O)c(OC)c2)N1` as the molecule, how does the Cell survival read?
A: The Cell survival was over 100%.

Q: Which Cell survival does the source give for `COC(=O)[C@H](NC(=O)[C@@H]1Cc2c([nH]c3ccccc23)[C@@H](c2cc(OC)c(O)c(OC)c2)N1)c1ccccc1` here?
A: The Cell survival was over 100%.

Q: Which Cell survival does the source give for `COC(=O)[C@H]1CCCN1C(=O)[C@@H]1Cc2c([nH]c3ccccc23)[C@@H](c2cc(OC)c(O)c(OC)c2)N1` here?
A: The Cell survival was 98%.

Q: With `COC(=O)[C@@H]1CCCN1C(=O)[C@@H]1Cc2c([nH]c3ccccc23)[C@@H](c2cc(OC)c(O)c(OC)c2)N1` as the molecule, how does the Cell survival read?
A: Its Cell survival is 96.8%.

Q: With `COC(=O)[C@H](Cc1c[nH]c2ccccc12)NC(=O)[C@@H]1Cc2c([nH]c3ccccc23)[C@@H](c2cc(OC)c(O)c(OC)c2)N1` as the molecule, how does the Cell survival read?
A: Its Cell survival is 95.7%.

Q: Which Cell survival does the source give for `COC(=O)[C@H](Cc1ccc(O)cc1)NC(=O)[C@@H]1Cc2c([nH]c3ccccc23)[C@@H](c2cc(OC)c(O)c(OC)c2)N1` here?
A: Its Cell survival is over 100%.

Tested on: NCI-H520
Experiment: In vitro cell growth inhibition of H520 cell line determined using Non-Radioactive Cell Proliferation Assay at a dose of 100 uM
Assay type: functional, Homo sapiens
Method in brief: as §1

Q: With `COC(=O)[C@H](Cc1ccccc1)NC(=O)[C@@H]1Cc2c([nH]c3ccccc23)[C@@H](c2cc(OC)c(O)c(OC)c2)N1` as the molecule, how does the Cell survival read?
A: The Cell survival was 14.8%.

Q: With `COC(=O)[C@@H](CCSC)NC(=O)[C@@H]1Cc2c([nH]c3ccccc23)[C@@H](c2cc(OC)c(O)c(OC)c2)N1` as the molecule, how does the Cell survival read?
A: Its Cell survival is 89.6%.

Q: Which Cell survival does the source give for `COC(=O)[C@H](NC(=O)[C@@H]1Cc2c([nH]c3ccccc23)[C@@H](c2cc(OC)c(O)c(OC)c2)N1)c1ccccc1` here?
A: The Cell survival was 99.2%.

Q: For `COC(=O)[C@@H]1CCCN1C(=O)[C@@H]1Cc2c([nH]c3ccccc23)[C@@H](c2cc(OC)c(O)c(OC)c2)N1`, which Cell survival is on record?
A: Its Cell survival is 86.6%.

Q: For `COC(=O)[C@H](Cc1c[nH]c2ccccc12)NC(=O)[C@@H]1Cc2c([nH]c3ccccc23)[C@@H](c2cc(OC)c(O)c(OC)c2)N1`, which Cell survival is on record?
A: Its Cell survival is 2.8%.

Q: For `COC(=O)[C@H](Cc1ccc(O)cc1)NC(=O)[C@@H]1Cc2c([nH]c3ccccc23)[C@@H](c2cc(OC)c(O)c(OC)c2)N1`, which Cell survival is on record?
A: Its Cell survival is 98.6%.

Tested on: PC-3
Experiment: In vitro cell growth inhibition of PC3 cell line determined using non-radioactive cell proliferation assay at a dose of 100 uM
Assay type: functional, Homo sapiens
Method in brief: as §1

Q: With `COC(=O)[C@H](Cc1ccccc1)NC(=O)[C@@H]1Cc2c([nH]c3ccccc23)[C@@H](c2cc(OC)c(O)c(OC)c2)N1` as the molecule, how does the Cell survival read?
A: The Cell survival was 18%.

Q: With `COC(=O)[C@@H](CCSC)NC(=O)[C@@H]1Cc2c([nH]c3ccccc23)[C@@H](c2cc(OC)c(O)c(OC)c2)N1` as the molecule, how does the Cell survival read?
A: The Cell survival was over 100%.

Q: With `COC(=O)[C@H](NC(=O)[C@@H]1Cc2c([nH]c3ccccc23)[C@@H](c2cc(OC)c(O)c(OC)c2)N1)c1ccccc1` as the molecule, how does the Cell survival read?
A: The Cell survival was over 100%.

Q: With `COC(=O)[C@H]1CCCN1C(=O)[C@@H]1Cc2c([nH]c3ccccc23)[C@@H](c2cc(OC)c(O)c(OC)c2)N1` as the molecule, how does the Cell survival read?
A: The Cell survival was 66.3%.

Q: With `COC(=O)[C@@H]1CCCN1C(=O)[C@@H]1Cc2c([nH]c3ccccc23)[C@@H](c2cc(OC)c(O)c(OC)c2)N1` as the molecule, how does the Cell survival read?
A: The Cell survival was over 100%.

Q: For `COC(=O)[C@H](Cc1c[nH]c2ccccc12)NC(=O)[C@@H]1Cc2c([nH]c3ccccc23)[C@@H](c2cc(OC)c(O)c(OC)c2)N1`, which Cell survival is on record?
A: Its Cell survival is 6.7%.

Q: With `COC(=O)[C@H](Cc1ccc(O)cc1)NC(=O)[C@@H]1Cc2c([nH]c3ccccc23)[C@@H](c2cc(OC)c(O)c(OC)c2)N1` as the molecule, how does the Cell survival read?
A: The Cell survival was 94.9%.

Tested on: PC-3
Experiment: In vitro cell growth inhibition of PC3 cell line determined using Non-Radioactive Cell Proliferation Assay at a dose of 50 uM
Assay type: functional, Homo sapiens
Method in brief: as §1

Q: Which Cell survival does the source give for `COC(=O)[C@H](Cc1ccccc1)NC(=O)[C@@H]1Cc2c([nH]c3ccccc23)[C@@H](c2cc(OC)c(O)c(OC)c2)N1` here?
A: The Cell survival was 90.6%.

Q: For `COC(=O)[C@@H](CCSC)NC(=O)[C@@H]1Cc2c([nH]c3ccccc23)[C@@H](c2cc(OC)c(O)c(OC)c2)N1`, which Cell survival is on record?
A: The Cell survival was over 100%.

Q: With `COC(=O)[C@H](NC(=O)[C@@H]1Cc2c([nH]c3ccccc23)[C@@H](c2cc(OC)c(O)c(OC)c2)N1)c1ccccc1` as the molecule, how does the Cell survival read?
A: The Cell survival was over 100%.

Q: Which Cell survival does the source give for `COC(=O)[C@@H]1CCCN1C(=O)[C@@H]1Cc2c([nH]c3ccccc23)[C@@H](c2cc(OC)c(O)c(OC)c2)N1` here?
A: The Cell survival was 98.3%.

Q: For `COC(=O)[C@H](Cc1c[nH]c2ccccc12)NC(=O)[C@@H]1Cc2c([nH]c3ccccc23)[C@@H](c2cc(OC)c(O)c(OC)c2)N1`, which Cell survival is on record?
A: Its Cell survival is 77%.

Q: For `COC(=O)[C@H](Cc1ccc(O)cc1)NC(=O)[C@@H]1Cc2c([nH]c3ccccc23)[C@@H](c2cc(OC)c(O)c(OC)c2)N1`, which Cell survival is on record?
A: Its Cell survival is 96.4%.

Tested on: not listed separately
Experiment: Inhibition of topo II-mediated DNA relaxation measured by topo II-mediated DNA relaxation assay; - indicates drug does not interaction with topo II
Assay type: functional
Method in brief: (§2)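 Relaxation of supercoiled plasmid pUC18 DNA (E. coli) by topo II (2.0 units per reaction) in Tris-Cl pH 8.0 buffer with KCl, MgCl2, ATP, DTT and BSA; 1 µL of 1 mM drug in 10% DMSO per 10 µL reaction, enzyme added last; 37 °C for 30-45 min. Stopped with sarkosyl buffer, chloroform/isoamyl alcohol extraction, 1% agarose gel, ethidium stain. Densitometric qualitative scoring; gels in triplicate.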

Q: For `COC(=O)[C@@H]1CCCN1C(=O)[C@@H]1Cc2c([nH]c3ccccc23)[C@@H](c2cc(OC)c(O)c(OC)c2)N1`, which DNA relaxation is on record?
A: The DNA relaxation was “drug does not interact with topo II”.

Tested on: NCI-H520
Experiment: In vitro cell growth inhibition of H520 cell line determined using non-radioactive cell proliferation assay at a dose of 10 uM
Assay type: functional, Homo sapiens
Method in brief: as §1

Q: For `COC(=O)[C@H](Cc1ccccc1)NC(=O)[C@@H]1Cc2c([nH]c3ccccc23)[C@@H](c2cc(OC)c(O)c(OC)c2)N1`, which Cell survival is on record?
A: Its Cell survival is 59.4%.

Q: Which Cell survival does the source give for `COC(=O)[C@@H](CCSC)NC(=O)[C@@H]1Cc2c([nH]c3ccccc23)[C@@H](c2cc(OC)c(O)c(OC)c2)N1` here?
A: The Cell survival was over 100%.

Q: Which Cell survival does the source give for `COC(=O)[C@H](NC(=O)[C@@H]1Cc2c([nH]c3ccccc23)[C@@H](c2cc(OC)c(O)c(OC)c2)N1)c1ccccc1` here?
A: The Cell survival was over 100%.

Q: With `COC(=O)[C@H]1CCCN1C(=O)[C@@H]1Cc2c([nH]c3ccccc23)[C@@H](c2cc(OC)c(O)c(OC)c2)N1` as the molecule, how does the Cell survival read?
A: The Cell survival was 94.3%.

Q: Which Cell survival does the source give for `COC(=O)[C@@H]1CCCN1C(=O)[C@@H]1Cc2c([nH]c3ccccc23)[C@@H](c2cc(OC)c(O)c(OC)c2)N1` here?
A: Its Cell survival is 80.5%.

Q: Which Cell survival does the source give for `COC(=O)[C@H](Cc1c[nH]c2ccccc12)NC(=O)[C@@H]1Cc2c([nH]c3ccccc23)[C@@H](c2cc(OC)c(O)c(OC)c2)N1` here?
A: The Cell survival was 67.9%.

Q: For `COC(=O)[C@H](Cc1ccc(O)cc1)NC(=O)[C@@H]1Cc2c([nH]c3ccccc23)[C@@H](c2cc(OC)c(O)c(OC)c2)N1`, which Cell survival is on record?
A: The Cell survival was over 100%.

Tested on: PC-3
Experiment: In vitro cell growth inhibition of PC3 cell line determined using Non-Radioactive Cell Proliferation Assay at a dose of 10 uM
Assay type: functional, Homo sapiens
Method in brief: as §1

Q: With `COC(=O)[C@H](Cc1ccccc1)NC(=O)[C@@H]1Cc2c([nH]c3ccccc23)[C@@H](c2cc(OC)c(O)c(OC)c2)N1` as the molecule, how does the Cell survival read?
A: Its Cell survival is 97.8%.

Tested on: not listed separately
Experiment: Inhibition of topo II-mediated DNA relaxation measured by topo II-mediated DNA relaxation assay; +++ indicates drug interaction with topo II
Assay type: functional
Method in brief: as §2

Q: For `COC(=O)[C@H](NC(=O)[C@@H]1Cc2c([nH]c3ccccc23)[C@@H](c2cc(OC)c(O)c(OC)c2)N1)c1ccccc1`, which DNA relaxation is on record?
A: The DNA relaxation was “drug interaction with topo II”.

Tested on: NCI-H520
Experiment: In vitro cell growth inhibition of H520 cell line determined using non-radioactive cell proliferation assay at a dose of 50 uM
Assay type: functional, Homo sapiens
Method in brief: as §1

Q: Which Cell survival does the source give for `COC(=O)[C@H](Cc1ccccc1)NC(=O)[C@@H]1Cc2c([nH]c3ccccc23)[C@@H](c2cc(OC)c(O)c(OC)c2)N1` here?
A: The Cell survival was 97.4%.

Q: With `COC(=O)[C@@H](CCSC)NC(=O)[C@@H]1Cc2c([nH]c3ccccc23)[C@@H](c2cc(OC)c(O)c(OC)c2)N1` as the molecule, how does the Cell survival read?
A: Its Cell survival is over 100%.

Q: Which Cell survival does the source give for `COC(=O)[C@H](NC(=O)[C@@H]1Cc2c([nH]c3ccccc23)[C@@H](c2cc(OC)c(O)c(OC)c2)N1)c1ccccc1` here?
A: Its Cell survival is over 100%.

Q: For `COC(=O)[C@H]1CCCN1C(=O)[C@@H]1Cc2c([nH]c3ccccc23)[C@@H](c2cc(OC)c(O)c(OC)c2)N1`, which Cell survival is on record?
A: Its Cell survival is 86.1%.

Q: For `COC(=O)[C@@H]1CCCN1C(=O)[C@@H]1Cc2c([nH]c3ccccc23)[C@@H](c2cc(OC)c(O)c(OC)c2)N1`, which Cell survival is on record?
A: The Cell survival was 83.4%.

Q: With `COC(=O)[C@H](Cc1c[nH]c2ccccc12)NC(=O)[C@@H]1Cc2c([nH]c3ccccc23)[C@@H](c2cc(OC)c(O)c(OC)c2)N1` as the molecule, how does the Cell survival read?
A: Its Cell survival is 61.1%.

Q: With `COC(=O)[C@H](Cc1ccc(O)cc1)NC(=O)[C@@H]1Cc2c([nH]c3ccccc23)[C@@H](c2cc(OC)c(O)c(OC)c2)N1` as the molecule, how does the Cell survival read?
A: The Cell survival was over 100%.

Tested on: PC-3
Experiment: In vitro cell growth inhibition of PC3 cell line determined using non-radioactive cell proliferation assay at a dose of 50 uM
Assay type: functional, Homo sapiens
Method in brief: as §1

Q: Which Cell survival does the source give for `COC(=O)[C@H]1CCCN1C(=O)[C@@H]1Cc2c([nH]c3ccccc23)[C@@H](c2cc(OC)c(O)c(OC)c2)N1` here?
A: Its Cell survival is 99.4%.

Tested on: NCI-H520
Experiment: In vitro cell growth inhibition of H520 cell line determined using non-radioactive cell proliferation assay at a dose of 100 uM
Assay type: functional, Homo sapiens
Method in brief: as §1

Q: For `COC(=O)[C@H]1CCCN1C(=O)[C@@H]1Cc2c([nH]c3ccccc23)[C@@H](c2cc(OC)c(O)c(OC)c2)N1`, which Cell survival is on record?
A: The Cell survival was 61%.
